How the values were obtained:
[1] = test system: Escherichia coli; experiment: Tested for inhibition of intraperitoneal infection against Escherichia coli O-111; format: functional
Procedure, shortened: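 Protection assay run in Slc:ICR mice. ED50 was calculated by the Reed and Muench method from survival recorded 5 days after infection.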

[2] = (§1) Half-life of 10% mouse kidney homogenate is tested; format: ADME; conditions: 10% mouse kidney homogenate
Procedure, shortened: (§2)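 Carbapenem at 50 μg/mL incubated in 10% mouse kidney homogenate at 30 °C to assess stability to mouse renal enzyme(s).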

[3] = test system: Serratia marcescens; experiment: beta-lactamase inhibitory activity of the 5,6-cis-carbapenem antibiotic on cephalosporinase against Serratia marcescens TN81; format: functional, organism-based, serratia marcesc; conditions: for IC50: Serratia marcescens, read-out: I50
[4] = test system: Staphylococcus aureus; experiment: Tested for beta-lactamase inhibitory activity of the 5,6-cis-carbapenem antibiotic on penicillinase against Staphylococcus aureus 1840; format: functional, organism-based; conditions: read-out: I50
[5] = test system: Proteus vulgaris; experiment: beta-lactamase inhibitory activity of the 5,6-cis-carbapenem antibiotic on cephalosporinase against Proteus vulgaris GN4413; format: functional, organism-based; conditions: for IC50: Proteus vulgaris, read-out: I50
[6] = test system: Klebsiella pneumoniae; experiment: Tested for minimum inhibitory concentration against Klebsiella pneumoniae TN1655 on ampicillin at a concentration of 0.1 ug/mL into the agar plate; format: functional
[7] = test system: Klebsiella pneumoniae; experiment: Tested for beta-lactamase inhibitory activity of the 5,6-cis-carbapenem antibiotic on penicillinase against Klebsiella pneumoniae TN1698; format: functional, organism-based; conditions: for IC50: Klebsiella pneumoniae, read-out: I50
[8] = test system: Proteus vulgaris; experiment: Tested for minimum inhibitory concentration against Proteus vulgaris GN4815 on cefotiam at a concentration of 0.1 ug/mL into the agar plate
[9] = test system: Staphylococcus aureus; experiment: Tested for minimum inhibitory concentration against Staphylococcus aureus 1840 on ampicillin at a concentration of 0.1 ug/mL into the agar plate; format: functional
[10] = test system: Serratia marcescens; experiment: Tested for minimum inhibitory concentration against Serratia marcescens 12648 on cefotiam at a concentration of 0.1 ug/mL into the agar plate
[11] = test system: Serratia marcescens; experiment: Tested for minimum inhibitory concentration against Serratia marcescens IFO 12648; format: functional
Procedure, shortened: (§3)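 Agar dilution MIC on Trypticase soy agar. Each plate was inoculated with one loopful of a 10^8 cfu/mL bacterial suspension.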

[12] = test system: Proteus vulgaris; experiment: Minimum inhibitory concentration against Proteus vulgaris GN4815 on cefotiam at a concentration of 0.1 ug/mL into the agar plate
[13] = test system: Acinetobacter calcoaceticus; experiment: Minimum inhibitory concentration against Acinetobacter calcoacet IFO 13006; format: functional
Procedure, shortened: (§4)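 MIC by agar dilution on Trypticase soy agar. Inoculum was one loopful of a 10^8 cfu/mL bacterial suspension.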

[14] = test system: Proteus vulgaris; experiment: Tested for minimum inhibitory concentration against Proteus vulgaris IFO 3988; format: functional; procedure, shortened: as §4
[15] = test system: Escherichia coli; experiment: Tested for minimum inhibitory concentration against Escherichia coli O-111; format: functional; procedure, shortened: as §4
[16] = test system: Pseudomonas aeruginosa; experiment: Tested for minimum inhibitory concentration against Pseudomonas aeruginosa IFO 3455; format: functional; procedure, shortened: as §3
[17] = test system: Proteus vulgaris; experiment: tested for minimum inhibitory concentration against Proteus vulgaris GN4815 on cefotiam at a concentration of 0.1 ug/mL into the agar plate
[18] = test system: Klebsiella pneumoniae; experiment: Tested for minimum inhibitory concentration against Klebsiella pneumoniae TN1655 on ampicillin at a concentration of 0.1 ug/mL into the agar plate
[19] = tested for minimum inhibitory concentration against […] 12486 on ampicillin at a concentration of 0.1 ug/mL into the agar plate; format: functional
[20] = test system: Citrobacter freundii; experiment: Tested for minimum inhibitory concentration against […] IFO 12681; format: functional; procedure, shortened: as §3
[21] = test system: Morganella morganii; experiment: Tested for minimum inhibitory concentration against […] IFO 3168; format: functional; procedure, shortened: as §3
[22] = test system: Proteus mirabilis; experiment: Tested for minimum inhibitory concentration against […] IFO 3849; format: functional; procedure, shortened: as §3
[23] = test system: Klebsiella pneumoniae; experiment: Tested for minimum inhibitory concentration against Klebsiella pneumoniae DT; format: functional; procedure, shortened: as §3
[24] = test system: Staphylococcus aureus; experiment: Tested for minimum inhibitory concentration against Staphylococcus aureus 308 A-1; format: functional; procedure, shortened: as §3
[25] = test system: Enterobacter cloacae; experiment: Tested for minimum inhibitory concentration against […] IFO 12937; format: functional; procedure, shortened: as §3
[26] = test system: Escherichia coli; experiment: Tested for minimum inhibitory concentration against Escherichia coli T-7; format: functional; procedure, shortened: as §3
[27] = species: Mus musculus; experiment: as §1; format: ADME; conditions: in vitro; procedure, shortened: as §2
[28] = Escherichia coli, ip, read-out: ED50
[29] = Acinetobacter calcoaceticus, IFO 13006, read-out: MIC
[30] = Pseudomonas aeruginosa, IFO 3455, read-out: MIC

Row | half-life [2] [min] | IC50 [3] [µg/mL] | IC50 [4] [µg/mL] | IC50 [5] [µg/mL] | MIC [6] [µg/mL] | IC50 [7] [ng/mL] | MIC [9] [µg/mL] | MIC [10] [µg/mL] | MIC [12] [µg/mL] | SMILES | ED50 [1, 28] [mg/kg] | also measured
1 | 40 | 0.0011 | 0.065 | 1.5 | 100 | 320 | 1.56 | 25 |  | CC(=O)[N-]/C=C/SC1=C(C(=O)[O-])N2C(=O)[C@@H](C(C)O)[C@H]2C1.[Na+].[Na+] (some centres undefined) | 17.7 | MIC [8]: 400 µg/mL
2 | 37 |  | 0.21 | 0.00037 | 6.25 | 5.2 |  | 6.25 | 1.56 | CC(=O)N/C=C/[S+]([O-])C1=C(C(=O)[O-])N2C(=O)[C@@H](C(C)(C)OS(=O)(=O)[O-])[C@H]2C1.[Na+].[Na+] (some centres undefined) | > 100 | I50 [3]: 55 ng/mL; MIC ([11]; Serratia marcescens, IFO 12648, read-out: MIC): 12.5 µg/mL
3 | 19 | 0.0053 |  | 0.017 | 100 | 220 | 12.5 | 12.5 | 25 | CC(=O)N/C=C\SC1=C(C(=O)[O-])N2C(=O)[C@@H](C(C)(C)O)[C@H]2C1.[Na+] | > 50 | 
4 | 12 |  |  |  |  |  |  |  |  | CC(=O)N/C=C/SC1=C(C(=O)[O-])N2C(=O)[C@@H](C(C)O)[C@H]2C1.[Na+] (some centres undefined) | > 50 | MIC [13, 29]: 3.13 µg/mL; MIC ([14]; Proteus vulgaris, IFO 3988, read-out: MIC): 3.13 µg/mL; MIC ([15]; Escherichia coli, read-out: MIC): 0.39 µg/mL; MIC [16, 30]: 100 µg/mL
5 | 21 |  |  |  |  |  |  |  |  | CC(=O)N/C=C/SC1=C(C(=O)[O-])N2C(=O)[C@@H](C(C)OS(=O)(=O)[O-])[C@H]2C1.[Na+].[Na+] (some centres undefined) | > 50 | MIC [16, 30]: 3.13 µg/mL
6 | 7 |  |  |  |  |  |  |  |  | CC(=O)N/C=C/SC1=C(C(=O)[O-])N2C(=O)[C@@H](C(C)(C)OS(=O)(=O)[O-])[C@H]2C1.[Na+].[Na+] | > 50 | 
7 |  | 0.00029 | 0.00055 | 0.019 |  | 2.4 | 6.25 |  |  | CC(=O)N/C=C\[S+]([O-])C1=C(C(=O)[O-])N2C(=O)[C@@H](C(C)O)[C@H]2C1.[Na+] (some centres undefined) |  | MIC [17]: 400 µg/mL; MIC [18]: 100 µg/mL
8 | 42 | 0.001 | 0.014 | 0.00035 | 25 | 1.8 |  |  | 1.56 | CC(=O)N/C=C\SC1=C(C(=O)[O-])N2C(=O)[C@@H](C(C)OS(=O)(=O)[O-])[C@H]2C1.[Na+].[Na+] (some centres undefined) | > 50 | MIC [19]: 12.5 µg/mL
9 |  | 0.00034 | 0.0034 | 0.00016 |  | 0.08 | 50 | 25 | 50 | CC(=O)N/C=C\[S+]([O-])C1=C(C(=O)[O-])N2C(=O)[C@@H](C(C)OS(=O)(=O)[O-])[C@H]2C1.[Na+].[Na+] (some centres undefined) |  | 
10 | 19 | 0.051 | 1 | 0.0038 | 50 | 28 | 50 | 25 | 1.56 | CC(=O)N/C=C\SC1=C(C(=O)[O-])N2C(=O)[C@@H](C(C)(C)OS(=O)(=O)[O-])[C@H]2C1.[Na+].[Na+] | > 50 | 
11 |  | 0.018 | 0.24 | 0.00055 | 3.13 | 1 | 50 | 12.5 | 0.78 | CC(=O)N/C=C\[S+]([O-])C1=C(C(=O)[O-])N2C(=O)[C@@H](C(C)(C)OS(=O)(=O)[O-])[C@H]2C1.[Na+].[Na+] (some centres undefined) | > 50 | 
12 | 8 |  |  |  |  |  |  |  |  | CC(=O)N/C=C/SC1=C(C(=O)[O-])N2C(=O)[C@@H](C(C)(C)O)[C@H]2C1.[Na+] | > 50 | 
13 |  |  |  |  |  |  |  |  |  | CC(=O)N/C=C/[S+]([O-])C1=C(C(=O)[O-])N2C(=O)[C@@H](C(C)(C)O)[C@H]2C1.[Na+] (stereo in doubt; 2) |  | ED50 [1]: 20 mg/kg; MIC [20]: 0.2 µg/mL; MIC [14]: 3.13 µg/mL; MIC [15]: <0.1 µg/mL
14 |  |  |  |  | 3.13 |  | 6.25 | 12.5 |  | CC(=O)N/C=C\[S+]([O-])C1=C(C(=O)[O-])N2C(=O)[C@@H](C(C)(C)O)[C@H]2C1.[Na+] (stereo in doubt; 11) |  | MIC [13, 29]: 50 µg/mL; I50 [3]: 0.34 ng/mL; MIC [14]: 25 µg/mL; MIC [21]: 12.5 µg/mL; MIC [22]: 12.5 µg/mL; MIC [23]: 3.13 µg/mL; I50 [5]: 1.1 ng/mL; MIC [11]: 3.13 µg/mL; I50 [7]: 3.8 ng/mL; MIC [15]: <0.1 µg/mL
15 |  | 0.00078 | 0.54 | 0.0028 |  | 80 |  |  |  | CC(=O)N/C=C/[S+]([O-])C1=C(C(=O)[O-])N2C(=O)[C@@H](C(C)(C)O)[C@H]2C1.[Na+] (stereo in doubt; 20) | 28.1 | MIC [24]: 3.13 µg/mL; MIC [13]: 12.5 µg/mL; MIC [20]: 3.13 µg/mL; MIC [14]: 12.5 µg/mL; MIC [21]: 25 µg/mL; MIC [22]: 12.5 µg/mL; MIC [16]: 25 µg/mL; MIC [25]: 25 µg/mL; MIC [26]: 25 µg/mL
16 |  |  | 0.59 |  |  |  |  |  |  | CC(=O)N/C=C\[S+]([O-])C1=C(C(=O)[O-])N2C(=O)[C@@H](C(C)(C)O)[C@H]2C1.[Na+] (stereo in doubt; 22) |  | MIC [24]: 3.13 µg/mL; T1/2 [27]: > 250 min; MIC [20]: 12.5 µg/mL; I50 [3]: 3.3 ng/mL; MIC [14]: 100 µg/mL; MIC [21]: 100 µg/mL; MIC [22]: 50 µg/mL; MIC [23]: 12.5 µg/mL; I50 [5]: 14 ng/mL; MIC [11]: 25 µg/mL; I50 [7]: 110 ng/mL; MIC [25]: 50 µg/mL; MIC [26]: 25 µg/mL

Source: ChEMBL document CHEMBL1122333, “Synthesis and biological activities of the Z isomers of carbapenem antibiotics” (J Med Chem, 1983)
